ChEMBL document CHEMBL3271934, “Inhibition of separated forms of phosphodiesterases from pig coronary arteries by uracils and by 7-substituted derivatives of 1-methyl-3-isobutylxanthine” (J Med Chem, 1976)
pIC50: −log10 of the molar value. The source made the active and inactive calls. The rule behind the calls is not given here.

Tests used:
[1] = Inhibition of phosphodiesterase (peak-2) isolated from pig coronary artery assessed as inhibition of cAMP hydrolysis using 1 uM cAMP substrate in presence of 3% Me2SO; conditions: Sus scrofa; read-out: I50
Summary of the method: (§1)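 Enzyme is a separated phosphodiesterase form from pig coronary arteries, assayed with 1 μM substrate at 30° for 30 min. Enzyme dilution gave 10–20% hydrolysis without inhibitor. Compounds were added from 30% Me2SO, giving a final 3% Me2SO in all tubes. Peak I received an optimal amount of activator (15 μg protein). I50 was read from concentration–percent inhibition curves spanning 10^-7 to 10^-4 M (10^-3 M if soluble). MIX reference was run each experiment. Results are mean ± SEM of duplicate determinations across enzyme preparations.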

[2] = Inhibition of phosphodiesterase (peak-1) isolated from pig coronary artery assessed as inhibition of cGMP hydrolysis using 1 uM cGMP substrate in presence of 3% Me2SO; conditions: Sus scrofa; read-out: I50; summary of the method: as §1
[3] = Inhibition of phosphodiesterase (peak-1) isolated from pig coronary artery assessed as inhibition of cAMP hydrolysis using 1 uM cAMP substrate in presence of 3% Me2SO; conditions: Sus scrofa; read-out: I50; summary of the method: as §1
[4] = species on record: Sus scrofa; assay: Inhibition of phosphodiesterase (peak-2) isolated from pig coronary artery assessed as inhibition of cAMP hydrolysis at 10^-4 M using 1 uM cAMP substrate in presence of 3% Me2SO
Summary of the method: (§2)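 Percent inhibition was measured at a single 10^-4 M concentration against a separated pig coronary artery phosphodiesterase form. Conditions: 1 μM substrate, 30°, 30 min, enzyme dilution giving 10–20% uninhibited hydrolysis, final 3% Me2SO in all tubes including blank. Peak I was assayed with an optimal amount of activator (15 μg protein). Results are duplicate determinations, mean ± SEM over separate enzyme preparations.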

[5] = species on record: Sus scrofa; assay: Inhibition of phosphodiesterase (peak-2) isolated from pig coronary artery assessed as inhibition of cAMP hydrolysis at 10^-7 to 10^-4 M using 1 uM cAMP substrate in presence of 3% EtOH
[6] = species on record: Sus scrofa; assay: Inhibition of phosphodiesterase (peak-1) isolated from pig coronary artery assessed as inhibition of cGMP hydrolysis at 10^-7 to 10^-4 M using 1 uM cGMP substrate in presence of 3% EtOH
[7] = species on record: Sus scrofa; assay: Inhibition of phosphodiesterase (peak-1) isolated from pig coronary artery assessed as inhibition of cAMP hydrolysis at 10^-7 to 10^-4 M using 1 uM cAMP substrate in presence of 3% EtOH
[8] = species on record: Sus scrofa; assay: Inhibition of phosphodiesterase (peak-1) isolated from pig coronary artery assessed as inhibition of cGMP hydrolysis at 10^-4 M using 1 uM cGMP substrate in presence of 3% Me2SO; summary of the method: as §2
[9] = species on record: Sus scrofa; assay: Inhibition of phosphodiesterase (peak-1) isolated from pig coronary artery assessed as inhibition of cAMP hydrolysis at 10^-4 M using 1 uM cAMP substrate in presence of 3% Me2SO; summary of the method: as §2

pIC50 [1] | pIC50 [2] | pIC50 [3] | inhibition [4] [%] | inhibition [5] | inhibition [6] | inhibition [7] | inhibition [8] [%] | inhibition [9] [%] | Compound
4.19 | 4.44 | 4.55 |  |  |  |  |  |  | C#CCn1cnc2c1c(=O)n(C)c(=O)n2CC(C)C
4.12 | 4.59 | 4.72 |  |  |  |  |  |  | COc1ccccc1Cn1cnc2c1c(=O)n(C)c(=O)n2CC(C)C
4.37 | 5.68 | 5.64 |  |  |  |  |  |  | CC(C)Cn1c(=O)n(C)c(=O)c2c1ncn2Cc1ccc(Cl)cc1
< 4.00 | 4.55 | 4.77 | 41 |  |  |  |  |  | CC(C)Cn1c(=O)n(C)c(=O)c2c1ncn2CCc1ccccc1
4.55 | 5.48 | 5.57 |  |  |  |  |  |  | CC(C)Cn1c(=O)n(C)c(=S)c2c1ncn2Cc1ccccc1
3.97 | 5.36 | 5.44 |  | Active | Active | Active |  |  | CC(C)Cn1c(=O)n(C)c(=O)c2c1ncn2Cc1ccccc1
< 4.00 | 4.34 | 4.46 | 31 |  |  |  |  |  | COc1cc(Cn2cnc3c2c(=O)n(C)c(=O)n3CC(C)C)cc(OC)c1OC
4.70 | 5.21 | 5.43 |  |  |  |  |  |  | CC(C)Cn1c(=O)n(C)c(=O)c2c1ncn2CC1CC1
 |  |  | 9 |  |  |  | 30 | 37 | CC(C)Cn1c(N)c(NCc2ccccc2)c(=O)n(C)c1=O
4.82 | 5.20 | 5.41 |  | Active | Active | Active |  |  | CC(C)Cn1c(=O)n(C)c(=O)c2nc[nH]c21 [ISOBUTYLMETHYLXANTHINE]
5.17 | 5.15 | 5.26 |  |  |  |  |  |  | CC(C)Cn1c(=O)n(C)c(=S)c2[nH]cnc21
< 3.52 | 3.84 | 3.98 | 30 |  |  |  |  |  | CC(C)Cn1c(=O)n(C)c(=O)c2c1ncn2Cc1ccncc1
 |  |  | 15 |  |  |  | 17 | 26 | Cn1c(N)c(NCc2ccccc2)c(=O)n(C)c1=O
3.90 | 4.19 | 4.26 |  |  |  |  |  |  | CC(C)Cn1c(=O)n(C)c(=O)c2c1ncn2C
3.85 | 4.22 | 4.39 |  |  |  |  |  |  | CC(C)Cn1c(=O)n(C)c(=O)c2c1ncn2Cc1ccccc1[N+](=O)[O-]
4.32 | 5.68 | 5.89 |  |  |  |  |  |  | CC(C)Cn1c(=O)n(C)c(=O)c2c1ncn2Cc1cccc(Cl)c1
 |  |  | 6 |  |  |  | 10 | 17 | CC(C)Cn1cc(NCc2ccccc2)c(=O)n(C)c1=O
< 4.00 | 4.80 | 4.72 | 36 |  |  |  |  |  | CC(C)CCn1cnc2c1c(=O)n(C)c(=O)n2CC(C)C
< 4.00 | 4.47 | 4.57 | 44 |  |  |  |  |  | CC(C)Cn1c(=O)n(C)c(=O)c2c1ncn2Cc1ccc([N+](=O)[O-])cc1
